The list is not random: actives were taken first. Their share in the collection is about 1.6%.
TRAIL sens C8: viability loss with TRAIL in NB7+C8 cells, primary screen, TRAIL sensitizer project, cell-based, ATPlite luminescence; inhibition (viability loss, TRAIL sensitization), % at 10 µM; actives 1% (n = 360,000);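 active = compounds causing at least 50% loss of cell viability in the single-dose screen, relative to plate controls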
FLuc inh counter: firefly luciferase enzyme inhibitors, primary screen, artefact control for luciferase-based inhibitor screens, biochemical, luminescence, ATPLite; inhibition, % at 10 µM; Luciferin 4-monooxygenase (Photinus pyralis), P08659; 10 min; actives 1.5% (n = 200,000);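 active = inhibition above about 50% when tested at 10 µM, limit read from the data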
Target sequence (P08659 whole entry, looked up): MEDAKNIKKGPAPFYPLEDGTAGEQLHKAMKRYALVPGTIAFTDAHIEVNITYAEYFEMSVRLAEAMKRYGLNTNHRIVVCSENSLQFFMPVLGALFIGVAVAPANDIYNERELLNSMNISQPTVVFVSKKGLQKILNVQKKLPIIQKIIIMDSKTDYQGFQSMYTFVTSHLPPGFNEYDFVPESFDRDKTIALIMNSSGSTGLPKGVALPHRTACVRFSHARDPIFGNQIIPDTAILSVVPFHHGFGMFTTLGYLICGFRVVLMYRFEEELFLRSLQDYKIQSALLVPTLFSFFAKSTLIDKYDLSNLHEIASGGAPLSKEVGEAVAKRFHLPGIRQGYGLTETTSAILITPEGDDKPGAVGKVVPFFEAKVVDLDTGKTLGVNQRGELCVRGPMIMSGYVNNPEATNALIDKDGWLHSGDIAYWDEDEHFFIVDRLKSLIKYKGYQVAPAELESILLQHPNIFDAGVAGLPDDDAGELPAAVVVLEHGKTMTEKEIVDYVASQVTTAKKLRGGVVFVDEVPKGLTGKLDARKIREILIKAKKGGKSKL
PPC-1+TRAIL kill: compounds killing PPC-1 cancer cells with TRAIL present, primary screen, TRAIL potentiator project, ATPLite luminescence, uHTS; PPC-1 cells + TRAIL, ATPLite viability luminescence; cell killing (% activity), % at 4 µM or 5 µM; actives 0.41% (n = 220,000);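 active = cell killing above 50% in the first pass at 4 µM, then a duplicate retest at 5 µM averaging 50% or more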;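 note: plate controls were cells with TRAIL plus DMSO for no effect and medium-only wells lacking cells for full effect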
FLuc act counter: FLuc activators, initial screening, artefact control for FLuc-dependent activation tests, biochemical, ATPlite luminescence; Luciferin 4-monooxygenase (Photinus pyralis), P08659; ATPlite luciferase biochemical, 10 min; 0 = ATP-free wells, 1 = DMSO control; 200,000 tested, under 10 active; activation factor at 10 µM;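 active = luciferase activation factor, scaled between plate controls, of at least 2 with compound at 10 µM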
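assay system = Luciferase/luciferin detection reagent, cell-free biochemical luciferase assay | also added = ATP substrate | times = 10 min post-reagent at room temperature | measured by = luminescence from luciferase reaction | measure = luciferase activation, seen as luminescence increase over controls | benchmarks = low control with PBS replacing ATP, high control enzyme plus ATP without compound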
Numbers without * were called inactive; . = not tested or not shown.

SMILES	TRAIL sens C8	FLuc inh counter	PPC-1+TRAIL kill	FLuc act counter
C=CCn1c(C)cc(C(=O)CSc2nc3ccccc3c(=O)[nH]2)c1C	25.3	18.3	15.2	0.8
COc1cccc(C(C)NC(=O)C2CCCO2)c1 (configuration not stated)	-11.4	.	.	.
CC(C)OCCCNc1ncnc2c1cnn2-c1ccccc1	48.6	74.3*	.	0.3
CSc1ccccc1C(=O)NCc1ccc(S(N)(=O)=O)cc1	-0.5	-6.1	15.6	1.1
CCCCCCC1CCC(C(=O)NC(CCSC)C(=O)NC(C(=O)OC)C(C)C)CC1 (configuration not stated)	2.3	-5.2	23.3	1.1
CCOC(=O)c1c(N)sc2c1C1CCN2CC1	-19.0	-3.6	4.7	1
CCCCn1c(NS(=O)(=O)c2ccc(C)cc2)c(S(=O)(=O)c2ccccc2)c2nc3ccccc3nc21	77.8*	-11.0	9.6	1.1
O=C(O)Cc1ccc(NC(=O)C2CC=CCC2C(=O)O)cc1 (configuration not stated)	.	-5.9	13.6	1.1
CC(OC(=O)c1ccc(S(=O)(=O)NCc2ccco2)cc1)C(=O)Nc1ccc(Cl)cn1 (configuration not stated)	-19.7	-0.9	5.7	1
CCN1/C(=C/C(C)=C/c2sc3ccccc3[n+]2CC)Sc2ccccc21	50.4*	41.8	47.3	0.6
O=C(c1ccc(Cl)s1)N1CCc2ccccc21	22.9	36.1	22.8	0.6
O=C(c1ccc(Br)o1)N1CCc2ccccc21	.	54.0*	29.9	0.5
Cc1cc(C(F)(F)F)nc(-n2cc(-c3cccc(N)c3)nn2)n1	-23.2	-6.1	17.7	1.1
O=C(N/N=C/c1ccc(C(F)(F)F)cc1)c1ccc(O)cc1	23.0	52.9*	25.8	0.5
Cc1nc(-c2ccc(NC(=O)c3ccco3)cc2)cs1	94.3*	.	.	.
CCCc1c(C(=O)N/N=C/C=C/c2ccccc2)nnn1-c1nonc1N	54.7*	.	.	.
CN1CCN(CCC2Oc3cc([N+](=O)[O-])ccc3NC2=O)CC1 (configuration not stated)	-0.2	-3.5	-2.6	1
N#C/C=C(/N)c1ccc(Br)cc1	-0.5	-2.4	0.8	1
Cc1ccccc1NC(=S)Nc1cccc2cnccc12	2.8	-5.7	22.6	1.1
N/C(=N\OC(=O)C1CCCCC1)c1ccccn1	5.3	72.4*	9.0	0.3
CN(C)c1ccc(Sc2ccc3nc(N)nc(N)c3c2)cc1	70.8*	.	.	.
Cc1ccc(C(=O)COC(=O)c2cccs2)cc1	39.7	91.5*	15.0	0.1
CN(C)S(=O)(=O)c1ccc(C(=O)Nc2nnc(SCC(=O)N3CCOCC3)s2)cc1	59.9*	.	.	.
Cc1ccc(N2C(=O)NC(NS(=O)(=O)c3ccccc3)(C(F)(F)F)C2=O)cc1 (configuration not stated)	-13.4	.	.	.
CCN1CCN(Cc2ccc(NC(=O)c3cc(NC(=O)c4cncc(-c5cccs5)c4)cc(OC)c3)cc2C(F)(F)F)CC1	84.7*	.	.	.
SMILES	TRAIL sens C8	FLuc inh counter	PPC-1+TRAIL kill	FLuc act counter
CC(C)(C)c1ccc(C(=O)Nc2cnccn2)cc1	74.8*	85.8*	-15.7	0.1
CCNC(=S)NNC(=O)c1csc2c1CCC(C)C2 (configuration not stated)	-9.9	-1.6	17.3	1
Cc1ccc(S(=O)(=O)CC(=O)Nc2nccs2)cc1	0.9	.	.	.
CC(C)c1ccc(/C=C/c2ccc(=O)n(C)n2)cc1	62.3*	83.4*	38.6	0.2
O=C(Sc1nnc(-c2ccccc2)o1)N1c2ccccc2Sc2ccccc21	-7.9	-2.7	-5.1	1
C#CC[N+](C)(C)CCCCCCCCCC	27.0	-3.3	26.1	1
CCCC(=O)N1CCCC1(C)C(=O)NCc1c(F)ccc(C)c1F (configuration not stated)	2.3	.	.	.
Cc1ccc(/C=N/Nc2nc3ccccc3[nH]2)s1	13.5	71.7*	0.6	0.3
COc1ccc(-n2nc(C(=O)NCC(=O)N3CCN(c4ccccc4F)CC3)c3ccccc3c2=O)cc1	72.3*	.	.	.
COc1cccc(/C=N/Nc2nc3ccccc3[nH]2)c1O	44.1	.	45.8	.
CCCc1ccc(-c2cc(C(=O)NN3CCOCC3)c3ccccc3n2)cc1	43.8	58.9*	29.2	0.4
C=C1CC(COc2cc(=O)oc3ccccc23)(c2ccccc2)OC1=O (configuration not stated)	93.3*	.	.	.
Cc1ccc(-c2cc(C(=O)N3CCCc4ccccc43)no2)cc1	31.7	57.6*	10.8	0.4
O=C(COc1cccnc1[N+](=O)[O-])Nc1cc(Cl)ccc1Cl	-4.5	.	.	.
C=CCSc1nnc(-c2ccc(Cl)cc2Cl)o1	25.9	59.3*	19.7	0.4
CC1=NS(=O)(=O)c2cc(Cl)ccc2N1	-12.6	2.2	34.2	1
O=C(NC(=S)Nc1ccc2c(c1)OCCO2)c1ccccc1F	22.7	50.4*	10.0	0.5
CCCc1nc2ccc(NC(=O)c3cccs3)cc2c(=O)n1Cc1ccc(Cl)cc1	8.8	-1.9	6.7	1
CCCCN(CCCC)Cc1cc(=O)oc2ccccc12	0.5	.	.	.
Cc1ccc(Nc2nnc(SCC(=O)N(C)C3CCS(=O)(=O)C3)s2)cc1 (configuration not stated)	40.5	76.5*	47.1	0.2
COc1ccc(NC(=O)Nc2nc3ccccc3s2)cc1	8.9	.	-7.5	.
CSc1ccc(C2NN=C(c3ccccc3)S2)cc1 (configuration not stated)	84.0*	.	.	.
COc1ccc(-c2cc(C(=O)N3CCCC3)no2)cc1	61.5*	.	.	.
C#Cc1ccc([C@@H]2C=C(C(=O)Nc3ccccc3)O[C@H](OCC)[C@H]2CCCO)cc1	79.5*	1.1	20.7	1
COc1ccc(C(=O)Nc2ccc([N+](=O)[O-])cn2)c(OC)c1	52.9*	45.2	17.3	0.5
Nc1c2ccccc2nc2ccccc12	63.9*	.	28.6	.
O=C1/C(=C\c2cccnc2)CCc2ccccc21	11.4	63.1*	4.3	0.4
Cc1ccc(Cc2cnc(NC(=O)c3cccs3)s2)cc1	25.1	9.1	14.8	0.9
O=C(NCc1ccncc1)c1cc(F)c(F)cc1Cl	-12.2	-9.3	36.3	1.1
CS(=O)(=O)NCCOc1ccc(S(=O)(=O)NCCOc2ccccc2)cc1	-0.5	-0.9	12.8	1
